Measurements from ChEMBL document CHEMBL2163226, “Discovery of novel N-phenylphenoxyacetamide derivatives as EthR inhibitors and ethionamide boosters by combining high-throughput screening and synthesis” (J Med Chem, 2012).
Active and inactive are the calls of the source. The rule behind the calls is not given here.

Legend:
[1] = target: HTH-type transcriptional regulator EthR (Mycobacterium smegmatis (strain ATCC 700084 / mc(2)155)) (UniProt A0R666); assay: Binding affinity to Mycobacterium smegmatis mc2 155 EthR assessed as protein thermal unfolding at 20 uM by SYPRO Orange dye based thermal shift assay; details: Mycolicibacterium smegmatis MC2 155
Summary of the method: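 Purified EthR (10 μM final) was mixed with 20 μM ligand, 2.5× SYPRO Orange and 1% DMSO in EthR buffer. Samples were heated from 37 to 85 °C at 0.04 °C/s in a qPCR instrument, with fluorescence read at Ex/Em 465/510 nm. Tm was taken as the sigmoid inflection, and ΔTm as holo minus apo Tm. Values are the mean of two experiments.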

[2] = tested on: Mycobacterium tuberculosis; assay: Antituberculosis activity against Mycobacterium tuberculosis H37Rv-GFP infected in mouse Raw 264.7 cells assessed as microbial growth inhibition at 10 uM by automated fluorescent confocal microscopy; type: functional, organism-based
Summary of the method: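 Raw264.7 macrophages were infected with H37Rv-GFP (MOI 1:1, 2 h, 37 °C, shaking). Extracellular bacilli were killed with 20 μM amikacin for 1 h, then infected cells were incubated with compound at 10 μM alone for 5 days (37 °C, 5% CO2). After SYTO 60 staining, confocal imaging (488/635 nm) gave the percentage of infected cells; values are the average of two replicates.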

[3] = target: HTH-type transcriptional regulator EthR (Mycobacterium tuberculosis) (UniProt P9WMC1); assay: Inhibition of EthR in Mycobacterium tuberculosis H37Rv-GFP infected in mouse Raw 264.7 cells assessed as boosting of 0.1 uM ethionamide-induced microbial growth inhibition at 10 uM by automated fluorescent confocal microscopy; type: cell-based
[4] = target: HTH-type transcriptional regulator EthR (Mycobacterium smegmatis (strain ATCC 700084 / mc(2)155), UniProt A0R666); assay: Inhibition at EthR in Mycobacterium smegmatis mc2 155 assessed as reactivation of beta-glucuronidase activity measured over 48 hrs by Spectrophotometry; parameters: species or system Mycolicibacterium smegmatis MC2 155
Summary of the method: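 The reporter was M. smegmatis mc²155 carrying P1 (single-copy, hsp60-driven ethR overexpression) and P2 (uidA under the ethA promoter/operator). Culture at OD600 0.2 was mixed with MUG and compound in 10% DMSO solution. MU fluorescence (ex 390/[…]) was read at 0, 24 and 48 h at 37 °C. IC50 came from dose–response; the P2-only strain served as positive control.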

Chain of HTH-type transcriptional regulator EthR (Mycobacterium smegmatis (strain ATCC 700084 / mc(2)155)) (A0R666 whole entry): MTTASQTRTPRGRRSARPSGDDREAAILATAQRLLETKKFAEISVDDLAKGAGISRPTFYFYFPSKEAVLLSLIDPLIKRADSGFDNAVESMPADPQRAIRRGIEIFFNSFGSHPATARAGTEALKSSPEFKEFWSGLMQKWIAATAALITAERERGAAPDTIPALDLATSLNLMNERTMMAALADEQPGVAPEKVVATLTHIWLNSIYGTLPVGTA
Chain of HTH-type transcriptional regulator EthR (Mycobacterium smegmatis (strain ATCC 700084 / mc(2)155), UniProt A0R666) (A0R666 whole entry): as above
Chain of HTH-type transcriptional regulator EthR (Mycobacterium tuberculosis) (P9WMC1 whole entry): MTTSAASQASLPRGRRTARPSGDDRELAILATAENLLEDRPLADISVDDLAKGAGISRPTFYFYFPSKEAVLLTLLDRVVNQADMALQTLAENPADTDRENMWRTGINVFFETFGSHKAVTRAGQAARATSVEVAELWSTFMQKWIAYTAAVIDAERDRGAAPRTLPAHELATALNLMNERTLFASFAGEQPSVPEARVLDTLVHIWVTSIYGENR

Compound | inhibition [1] | ΔTm [1] [°C] | growth inhibition (GI) [3] [%] | other results
COc1ccc(NC(=O)CCl)cc1 | Active | – | – | –
Oc1cccc(Oc2ccccc2)c1 | Active | – | – | –
COc1cccc(OCC(=O)Nc2ccc(-c3nc4ccccc4s3)cc2)c1 | – | 9.9 | 67.6 | growth inhibition (GI) [2]: inactive
COc1cccc(NC(=O)COc2ccc(C(F)(F)F)cc2)c1 | – | 5 | -1.5 | –
COc1cccc(OCC(=O)Nc2ccc3nc(C)ccc3c2)c1 | – | 6.6 | 6.5 | –
O=C(CCl)Nc1ccccc1 | Active | – | – | –
COc1cccc(OCC(=O)Nc2ccc(Cl)c(Cl)c2)c1 | – | 6.8 | 26.7 | –
O=C(CCl)N(Cc1ccccc1)c1ccccc1 | inactive | – | – | –
Cc1ccc(OCC(=O)Nc2ccc(Cl)c(Cl)c2)cc1 | – | 6.8 | -10.4 | –
COc1cccc(OCC(=O)Nc2ccc(Oc3ccccc3)cc2)c1 | – | 6.7 | -17.5 | –
O=C(COc1ccc(F)c(F)c1)Nc1ccc(Oc2ccccc2)cc1 | – | 5.7 | -13.5 | –
Cc1ccc2cc(NC(=O)COc3ccccc3F)ccc2n1 | – | 5.1 | 83.2 | –
N#Cc1cccc(NC(=O)COc2cccc(Oc3ccccc3)c2)c1 | – | 5.7 | -7.2 | –
CCOc1ccc(NC(=O)CCl)c(Oc2ccccc2)c1 | inactive | – | – | –
COc1cccc(O)c1 | Active | – | – | –
O=C(COc1cccc(Oc2ccccc2)c1)Nc1ccc2c(c1)OCO2 | – | 8.2 | 5.7 | –
O=C(COc1ccc(Cl)cc1Cl)Nc1ccc2nc3n(c(=O)c2c1)CCCC3 | – | – | – | IC50 [4]: < 10 µM
CN(C(=O)CCl)c1ccccc1 | Active | – | – | –
O=C(COc1ccc(C(F)(F)F)cc1)Nc1ccc2c(c1)OCO2 | – | 6.2 | 1.4 | –
O=C(COc1cccc(Oc2ccccc2)c1)Nc1ccccc1 | – | 6.1 | 2.2 | –
N#Cc1cccc(OCC(=O)Nc2ccc(-c3nc4ccccc4s3)cc2)c1 | – | 8.1 | 53.4 | –
O=C(COc1cccc(Oc2ccccc2)c1)Nc1ccc(Cl)c(Cl)c1 | – | 8.9 | -1.6 | –
COc1cccc(OCC(=O)Nc2ccc(Cl)cc2)c1 | – | 6.1 | 92.6 | –

Compound | inhibition [1] | ΔTm [1] [°C] | growth inhibition (GI) [3] [%] | other results
O=C(COc1ccc(C(F)(F)F)cc1)Nc1ccc(Cl)c(Cl)c1 | – | 8.1 | -8.4 | –
Cc1ccc(-n2nc3ccc(NC(=O)COc4ccccc4C)cc3n2)cc1 | – | 6.4 | 10.9 | IC50 [4]: 2.9 µM
O=C(CCl)Nc1ccc(-c2nc3ccccc3s2)cc1 | Active | – | – | –
O=C(CCl)N(c1ccccc1)C1CCCCC1 | inactive | – | – | –
O=C(CCl)Nc1ccc2c(c1)OCO2 | Active | – | – | –
O=C(COc1ccc(F)c(F)c1)Nc1ccc(C(F)(F)F)cc1 | – | 5.6 | -12.5 | –
O=C(CCl)Nc1ccccc1-c1ccccc1 | inactive | – | – | –
Cc1ccc(OCC(=O)Nc2ccc(-c3nc4ncccc4o3)cc2)c(C)c1 | – | – | – | IC50 [4]: < 10 µM
O=C(COc1ccc(-c2ccccc2)cc1)Nc1ccc2c(c1)OCO2 | – | 7 | -3 | –
COc1ccc(N(C)C(=O)CCl)cc1 | Active | – | – | –
O=C(CCl)Nc1ccc(Cl)c(Cl)c1 | Active | – | – | –
Cc1ccc2cc(NC(=O)CCl)ccc2n1 | Active | – | – | –
COc1ccc(OCC(=O)Nc2ccc(Cl)c(Cl)c2)cc1 | – | 6.1 | -0.6 | –
N#Cc1ccc(NC(=O)COc2cccc(Oc3ccccc3)c2)cc1 | – | 6.7 | -8.9 | –
O=C(CCl)N1CCCc2ccccc21 | Active | – | – | –
O=C(COc1ccc(Cl)cc1)Nc1ccc(Cl)c(Cl)c1 | – | 6.9 | -17.9 | –
COc1ccccc1NC(=O)CCl | inactive | – | – | –
Oc1ccc(C(F)(F)F)cc1 | Active | – | – | –
O=C(COc1ccc(Cl)c(Cl)c1)Nc1ccc(C(F)(F)F)cc1 | – | 7.5 | -5.4 | –
COc1cccc(SCC(=O)Nc2ccc(-c3nc4ccccc4s3)cc2)c1 | – | 6.2 | – | –
COc1cccc(OCC(=O)Nc2ccc(-c3ccccc3)cc2)c1 | – | 7 | -2.9 | –
O=C(CCl)Nc1ccc(Oc2ccccc2)cc1 | Active | – | – | –
